# Laboratory results reported in ChEMBL document CHEMBL2086288, “Synthesis, antimicrobial and cytotoxicity study of 1,3-disubstituted-1H-naphtho[1,2-e][1,3]oxazines” (2012).
# How the values were obtained:
# Staphylococcus aureus = assay: Antibacterial activity against Staphylococcus aureus MTCC 2901 after 24 hrs by tube dilution method; type: functional
# Bacillus subtilis = assay: Antibacterial activity against Bacillus subtilis MTCC 2063 after 24 hrs by tube dilution method; type: functional
# Escherichia coli = assay: Antibacterial activity against Escherichia coli MTCC 1652 after 24 hrs by tube dilution method; type: functional
# Candida albicans = assay: Antifungal activity against Candida albicans MTCC 227 after 48 hrs by tube dilution method; type: functional
# Aspergillus niger = assay: Antifungal activity against Aspergillus niger MTCC 8184 after 7 days by tube dilution method; type: functional
# Method in brief: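 Tube (serial) dilution MIC in Sabouraud dextrose broth I.P., 25 °C for 7 days. Results are recorded as MIC and reported as pMIC in mM.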
# MCF7 [1] = assay: Growth inhibition of human MCF7 cells at 50 uM after 48 hrs by MTT assay; type: functional; settings: MCF7, 48 h, read-out: GI
# Method in brief: (§1)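 Cells from ECACC are kept in RPMI-1640 with 10% FCS and 1% penicillin at 37 °C in 5% CO2. They are seeded at 3×10^3 cells/well and dosed after 24 h from filter-sterilized DMSO stocks, then treated for 48 h. MTT (2.5 mg/mL in PBS) is added, formazan is dissolved in DMSO, and A570 is read. Viability is given as % of untreated.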
# MCF7 [2] = assay: Growth inhibition of human MCF7 cells at 10 uM after 48 hrs by MTT assay; type: functional; settings: MCF7, 48 h, read-out: GI; method in brief: as §1
# A549 [3] = assay: Growth inhibition of human A549 cells at 50 uM after 48 hrs by MTT assay; type: functional; settings: A549, 48 h, read-out: GI; method in brief: as §1
# A549 [4] = assay: Growth inhibition of human A549 cells at 10 uM after 48 hrs by MTT assay; type: functional; settings: A549, 48 h, read-out: GI; method in brief: as §1
# HCT-116 [5] = assay: Growth inhibition of human HCT116 cells at 50 uM after 48 hrs by MTT assay; type: functional; settings: HCT-116, 48 h, read-out: GI; method in brief: as §1
# HCT-116 [6] = assay: Growth inhibition of human HCT116 cells at 10 uM after 48 hrs by MTT assay; type: functional; settings: HCT-116, 48 h, read-out: GI; method in brief: as §1
# PC-3 [7] = assay: Growth inhibition of human PC3 cells at 50 uM after 48 hrs by MTT assay; type: functional; settings: PC-3, 48 h, read-out: GI; method in brief: as §1
# PC-3 [8] = assay: Growth inhibition of human PC3 cells at 10 uM after 48 hrs by MTT assay; type: functional; settings: PC-3, 48 h, read-out: GI; method in brief: as §1
# MCF7 [9] = assay: Growth inhibition of human MCF7 cells after 48 hrs by MTT assay; type: functional, cell-based; method in brief: as §1
# A549 [10] = assay: Growth inhibition of human A549 cells after 48 hrs by MTT assay; type: functional, cell-based; method in brief: as §1
# HCT-116 [11] = assay: Growth inhibition of human HCT116 cells after 48 hrs by MTT assay; type: functional, cell-based; method in brief: as §1
Compound,-logMIC (Staphylococcus aureus),-logMIC (Bacillus subtilis),-logMIC (Escherichia coli),-logMIC (Candida albicans),-logMIC (Aspergillus niger),inhibition of growth at 50 µM (MCF7 [1]) [%],inhibition of growth at 10 µM (MCF7 [2]) [%],inhibition of growth at 50 µM (A549 [3]) [%],inhibition of growth at 10 µM (A549 [4]) [%],inhibition of growth at 50 µM (HCT-116 [5]) [%],inhibition of growth at 10 µM (HCT-116 [6]) [%],inhibition of growth at 50 µM (PC-3 [7]) [%],inhibition of growth at 10 µM (PC-3 [8]) [%],growth inhibition (GI) (MCF7 [9]),growth inhibition (GI) (A549 [10]),growth inhibition (GI) (HCT-116 [11])
Fc1ccc(C2=NC(c3ccccc3)c3c(ccc4ccccc34)O2)cc1 (centres undefined),1.75,2.05,2.35,1.75,1.45,51,29,50,18,56,12,39,14,Dose-dependent effect,Dose-dependent effect,Dose-dependent effect
Cc1ccc(C2N=C(c3ccc(Cl)cc3)Oc3ccc4ccccc4c32)cc1 (centres undefined),1.49,1.79,0.88,1.79,1.49,37,21,28,16,6,3,13,8,,,
OC(Cn1cncn1)(Cn1cncn1)c1ccc(F)cc1F [FLUCONAZOLE],,,,2.64,2.64,,,,,,,,,,,
O=C(O)c1cn(C2CC2)c2cc(N3CCNCC3)c(F)cc2c1=O [CIPROFLOXACIN],2.61,2.61,2.61,,,,,,,,,,,,,
O=[N+]([O-])c1ccc(C2=NC(c3ccccc3)c3c(ccc4ccccc34)O2)cc1 (centres undefined),1.78,1.78,1.78,1.78,1.48,42,34,43,17,14,4,8,6,,,
Cc1ccc(C2N=C(c3ccccc3)Oc3ccc4ccccc4c32)cc1 (centres undefined),1.45,1.75,2.35,1.75,1.45,32,17,37,17,8,2,3,1,,,
Clc1ccc(C2=NC(c3ccc(Cl)cc3)c3c(ccc4ccccc34)O2)cc1 (centres undefined),1.51,1.81,2.11,1.81,1.51,38,16,54,28,10,2,2,1,,,
Cc1ccc(C2N=C(c3ccc(F)cc3)Oc3ccc4ccccc4c32)cc1 (centres undefined),1.47,2.07,2.07,1.77,1.47,44,20,44,16,23,18,19,5,,,
COc1ccc(C2=NC(c3ccc(C)cc3)c3c(ccc4ccccc34)O2)cc1 (centres undefined),1.78,1.78,2.08,1.78,1.48,39,36,36,15,14,7,10,1,,,
